“Also recorded” adds a separate entry of the source.
Key:
HepG2 cells [1] = assay: Cell death of HepG2 cells stably transfected with CYP3A4-EGFP or empty vector; format: cell-based, human; settings: 15 μM, 24 h; for cell death of HepG2 cells: influence of cellular CYP3A4 overexpression: CYP3A4-EGFP versus vector
Outline: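 HepG2 cells were lipofected with pcDNA3-CYP3A4-EGFP or pcDNA3-EGFP and kept in G418 (0.5 mg/mL) for four weeks; plasmid presence was confirmed by PCR. Cells were seeded at 0.1 × 10^6 per well, adhered overnight, then exposed to 15 μM for 24 h. Propidium iodide (5 μg/mL in PBS) staining was read by flow cytometry without FSC/SSC gating. Specific cell death was calculated against control. Mean ± SEM, three independent experiments.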

VCR-R CEM cells [2] = assay: Western blot analysis of VCR-R CEM cell lysates; format: cell-based, human; settings: 5 μM, 24 h
Outline: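 VCR-R CEM cells were seeded at 2 × 10^6 per well 4 h before treatment with DMSO or 5 μM compound for 24 h. Lysates were made in RIPA, separated by SDS-PAGE and transferred to PVDF. Blots were probed for p-Akt (Ser473), total Akt, PARP, Bcl-xL and Mcl-1 (1:1000) and detected by chemiluminescence, with stain-free total protein as loading control.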

VCR-R CEM cells [3] = assay: Mitochondrial membrane potential; format: cell-based, human; settings: 24 h
Outline: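 VCR-R CEM cells were seeded at 0.125 × 10^6 per well 4 h before 24 h exposure to 5 μM compound or DMSO. JC-1 (1 μg/mL) was applied for 1 h before harvest, with elacridar (5 μM) present […]. Cells were washed, resuspended in PBS and read by flow cytometry as the red/green fluorescence shift.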

HepaRG™ cells = assay: Toxicity to differentiated HepaRG cells without transfection; format: cell-based, human; settings: 24 h, compared with tetrandrine; for cell viability of HepaRG cells: 10 μM; for toxicity to HepaRG cells (cell viability): 20 μM
Outline: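 HepaRG cells were differentiated in Williams' E with GlutaMAX and Maintenance/Metabolism supplement, then exposed to compound for 24 h. Viability was read by CellTiter-Blue and normalised to vehicle control. Mean ± SEM, three independent experiments.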

[4] = system: CYP3A4 overexpressing HepaRG™ cells; format: cell-based, human; settings: 10 μM, 24 h
Outline: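 HepaRG cells were differentiated in Maintenance/Metabolism medium, then lipofected with pcDNA3-CYP3A4-EGFP or pcDNA3-EGFP 16 h before treatment. Exposure was 10 μM for 24 h. Cell death was read by propidium iodide staining (5 μg/mL in PBS) and flow cytometry, with no FSC/SSC gating. Specific cell death was calculated against control. Mean ± SEM, three independent experiments.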

[5] = system: human umbilical vein endothelial cells (HUVECs); assay: HUVEC viability; format: cell-based; settings: 10 μM, 24 h, compared with tetrandrine
Outline: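 HUVECs were cultured in ECGM with 10% FCS and antibiotics/antimycotic, for at most six passages. They were seeded at […], adhered overnight, then exposed to 1, 5 or 10 μM for 24 h. Viability was read by CellTiter-Blue, with fluorescence normalised to vehicle. Mean ± SEM, three independent experiments.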

HepG2 cells [6] = assay: Western blot analysis of HepG2 cells; format: cell-based, human; settings: 5 μM, 48 h
Outline: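 HepG2 cells were seeded at 0.5 × 10^6 per well, adhered overnight, then treated with DMSO or 5 μM compound for 24 or 48 h. Cells were lysed in RIPA, run on SDS-PAGE and transferred to PVDF. Blots were probed with p-Akt (Ser473), total Akt, PARP, Bcl-xL and Mcl-1 antibodies (1:1000) and detected by chemiluminescence, with stain-free total protein as loading control.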

VCR-R CEM cells [7] = assay: Apoptosis assay in combination with vincristine; format: cell-based, human; settings: 1 μM compound with varying doses of VCR, 48 h
VCR-R CEM cells [8] = assay: Cell proliferation assay; format: cell-based, human; settings: 48 h, relative proliferation at 10 μM and IC50
Outline: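 VCR-R CEM cells (RPMI 1640, 10% FCS) were seeded at 0.02 × 10^6 per well and rested 4 h. Metabolic activity read at that point served as the zero value. Compound exposure was 48 h, with CellTiter-Blue added 2 h before the end and fluorescence read at 590 nm. IC50 was obtained by nonlinear regression; relative proliferation was also taken at 10 μM.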

P-gp = P-gp (Homo sapiens, UniProt P08183); assay: Calcein-AM retention assay in P-gp overexpressing VCR-R CEM cells; format: cell-based; settings: 0.1 and 1 μM
Outline: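 VCR-R CEM cells were loaded with calcein-AM (200 nM) plus test compound (0.1 or 1 μM) for 30 min at 37 °C. After a wash, they were kept without calcein-AM for a further 60 min at 37 °C, then analysed by flow cytometry. Geometric mean fluorescence intensity was normalised to the calcein-AM-only control.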

[9] = system: peripheral blood mononuclear cells (PBMCs); assay: PBMC cell death; format: cell-based, human; settings: 5 and 10 μM, 48 h, compared with RMS3 and RMS5
Outline: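 PBMCs were isolated from anticoagulated healthy-donor blood on a Ficoll density gradient and kept in RPMI 1640 with 20% FCS and penicillin/streptomycin. Treatment started 4 h after seeding and lasted 48 h. Cells were stained with propidium iodide (5 μg/mL in PBS) and read by flow cytometry, with debris excluded and PI-positive cells counted.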

Chain of P-gp (P08183 whole entry): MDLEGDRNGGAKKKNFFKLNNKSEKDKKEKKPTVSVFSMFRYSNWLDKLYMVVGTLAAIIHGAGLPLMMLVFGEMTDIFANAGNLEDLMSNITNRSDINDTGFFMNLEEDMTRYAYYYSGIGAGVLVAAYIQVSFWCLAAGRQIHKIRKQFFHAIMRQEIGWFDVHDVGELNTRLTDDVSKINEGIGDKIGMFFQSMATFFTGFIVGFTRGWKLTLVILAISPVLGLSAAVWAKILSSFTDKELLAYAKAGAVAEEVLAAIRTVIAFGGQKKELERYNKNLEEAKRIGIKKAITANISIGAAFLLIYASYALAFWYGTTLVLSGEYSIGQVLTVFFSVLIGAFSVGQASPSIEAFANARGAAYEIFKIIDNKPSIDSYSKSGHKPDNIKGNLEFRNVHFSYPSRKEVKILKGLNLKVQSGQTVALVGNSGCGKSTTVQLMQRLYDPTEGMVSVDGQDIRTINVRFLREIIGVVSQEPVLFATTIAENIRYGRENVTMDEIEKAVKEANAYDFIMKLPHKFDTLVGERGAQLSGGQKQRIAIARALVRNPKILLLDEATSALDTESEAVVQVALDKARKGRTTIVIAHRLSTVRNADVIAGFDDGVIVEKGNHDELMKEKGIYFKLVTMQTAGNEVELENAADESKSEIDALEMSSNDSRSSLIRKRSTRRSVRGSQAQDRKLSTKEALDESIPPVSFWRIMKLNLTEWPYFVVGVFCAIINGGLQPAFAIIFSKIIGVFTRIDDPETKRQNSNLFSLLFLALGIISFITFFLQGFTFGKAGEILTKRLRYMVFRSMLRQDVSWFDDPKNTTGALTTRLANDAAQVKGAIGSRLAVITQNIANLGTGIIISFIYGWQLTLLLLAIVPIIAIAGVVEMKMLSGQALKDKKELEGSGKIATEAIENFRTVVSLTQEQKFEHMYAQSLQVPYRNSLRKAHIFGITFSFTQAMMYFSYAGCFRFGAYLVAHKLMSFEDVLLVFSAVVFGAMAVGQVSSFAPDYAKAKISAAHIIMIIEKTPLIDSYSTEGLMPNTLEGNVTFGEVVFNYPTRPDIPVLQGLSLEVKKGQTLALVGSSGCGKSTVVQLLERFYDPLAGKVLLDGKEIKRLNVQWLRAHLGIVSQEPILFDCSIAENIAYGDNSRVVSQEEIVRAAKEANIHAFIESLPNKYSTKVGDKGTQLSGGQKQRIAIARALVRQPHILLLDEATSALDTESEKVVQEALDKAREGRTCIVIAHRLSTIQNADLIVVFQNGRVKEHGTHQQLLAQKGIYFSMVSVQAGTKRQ

COc1cc2c3cc1Oc1c(OC)c(OC)cc4c1C(Cc1cccc(c1)Oc1ccc(cc1)CC3N(C)CC2)N(C)CC4 (racemic) [RMS1, (±)-12-Desmethoxytetrandrine and –isotetrandrine]
cytotoxicity against HepG2 cells in comparison to tetrandrine (HepG2 cells [1]): generally increased cytotoxicities | PARP cleavage (VCR-R CEM cells [2]): detected | mitochondrial membrane potential ΔΨm (JC-1 shift towards green fluorescence) (VCR-R CEM cells [3]): no such an effect

COc1cc2c3cc1Oc1c(OC)c(OC)cc4c1C(Cc1cccc(c1)Oc1ccc(cc1)CC3N(C)CC2)N(C)CC4 (racemic) [RMS2, (±)-12-Desmethoxytetrandrine and –isotetrandrine]
cytotoxicity against HepG2 cells in comparison to tetrandrine (HepG2 cells [1]): generally increased cytotoxicities | cell viability of HepaRG cells (HepaRG™ cells): strongly decreased cell viability | toxicity to HepaRG cells (cell viability) (HepaRG™ cells): significantly more toxic to HepaRG™ cells than tetrandrine | cell death of CYP3A4 overexpressing HepaRG cells versus empty vector [4]: strongest effect on cell viability

COc1cc2c3cc1Oc1c(OC)c(OC)cc4c1C(Cc1ccc(OC(F)(F)F)c(c1)Oc1ccc(cc1)CC3N(C)CC2)N(C)CC4 (racemic) [RMS3, (±)-12-Desmethoxy-12-trifluoromethoxytetrandrine and –isotetrandrine]
cytotoxicity against HepG2 cells in comparison to tetrandrine (HepG2 cells [1]): generally increased cytotoxicities; also recorded: strongly increased cytotoxicites | PARP cleavage (VCR-R CEM cells [2]): detected | viability of HUVECs [5]: slightly stronger effect on the viability of HUVECs than tetrandrine

COc1cc2c3cc1Oc1c(OC)c(OC)cc4c1C(Cc1ccc(OC(F)(F)F)c(c1)Oc1ccc(cc1)CC3N(C)CC2)N(C)CC4 (racemic) [RMS4, (±)-12-Desmethoxy-12-trifluoromethoxytetrandrine and –isotetrandrine]
p-Akt levels (HepG2 cells [6]): reduced | cytotoxicity against HepG2 cells in comparison to tetrandrine (HepG2 cells [1]): generally increased cytotoxicities | PARP cleavage (VCR-R CEM cells [2]): detected | cell viability of HepaRG cells (HepaRG™ cells): slightly | toxicity to HepaRG cells (cell viability) (HepaRG™ cells): significantly more toxic to HepaRG™ cells than tetrandrine

COc1cc2c3cc1Oc1c(OC)c(OC)cc4c1C(Cc1cc(cs1)Oc1ccc(cc1)CC3N(C)CC2)N(C)CC4 (racemic) [RMS5, (±)-Ring C thiophene analogues of tetrandrine and –isotetrandrine]
expression of Bcl-XL and Mcl-1 (HepG2 cells [6]): slightly diminished | p-Akt levels (HepG2 cells [6]): reduced | cytotoxicity against HepG2 cells in comparison to tetrandrine (HepG2 cells [1]): generally increased cytotoxicities; also recorded: strongly increased cytotoxicites

COc1cc2c3cc1Oc1c(OC)c(OC)cc4c1C(Cc1cc(cs1)Oc1ccc(cc1)CC3N(C)CC2)N(C)CC4 (racemic) [RMS6, (±)-Ring C thiophene analogues of tetrandrine and –isotetrandrine]
toxicity to HepaRG cells (cell viability) (HepaRG™ cells): significantly less toxic than tetrandrine | sensitization of VCR-R CEM cells to vincristine (apoptosis) (VCR-R CEM cells [7]): successfully sensitized VCR-R CEM cells to VCR | inhibition of proliferation of VCR-R CEM cells (VCR-R CEM cells [8]): nearly inactive; also recorded: no direct effect on proliferation | mitochondrial membrane potential ΔΨm (JC-1 shift towards green fluorescence) (VCR-R CEM cells [3]): no such an effect | prevention of efflux of calcein-AM (P-gp inhibition) (P-gp): inhibition of P-gp

COc1cc2c3cc1Oc1c(OC)c(OC)cc4c1C(Cc1ccc(Cl)c(c1)Oc1ccc(cc1)CC3N(C)CC2)N(C)CC4 (racemic) [RMS7, (±)-12-Desmethoxy-12-chlorotetrandrine and –isotetrandrine]
cytotoxicity against HepG2 cells in comparison to tetrandrine (HepG2 cells [1]): generally increased cytotoxicities | mitochondrial membrane potential ΔΨm (JC-1 shift towards green fluorescence) (VCR-R CEM cells [3]): no such an effect

COc1cc2c3cc1Oc1c(OC)c(OC)cc4c1C(Cc1ccc(Cl)c(c1)Oc1ccc(cc1)CC3N(C)CC2)N(C)CC4 (racemic) [RMS8, (±)-12-Desmethoxy-12-chlorotetrandrine and –isotetrandrine]
cytotoxicity against HepG2 cells in comparison to tetrandrine (HepG2 cells [1]): generally increased cytotoxicities | PARP cleavage (VCR-R CEM cells [2]): detected | cell viability of HepaRG cells (HepaRG™ cells): slightly | toxicity to HepaRG cells (cell viability) (HepaRG™ cells): significantly more toxic to HepaRG™ cells than tetrandrine | sensitization of VCR-R CEM cells to vincristine (apoptosis) (VCR-R CEM cells [7]): most potent analogue as it significantly increased apoptosis at 0.01 μM VCR

COc1cc2c3cc1Oc1c(OC)c(OC)cc4c1C(CCCCOc1ccc(cc1)CC3N(C)CC2)N(C)CC4 (racemic) [RMS9, (±)-Ring C propylidene analogues of tetrandrine and –isotetrandrine]
toxicity to HepaRG cells (cell viability) (HepaRG™ cells): significantly less toxic than tetrandrine | sensitization of VCR-R CEM cells to vincristine (apoptosis) (VCR-R CEM cells [7]): all but RMS9 and RMS10 were able to sensitize | inhibition of proliferation of VCR-R CEM cells (VCR-R CEM cells [8]): nearly inactive | mitochondrial membrane potential ΔΨm (JC-1 shift towards green fluorescence) (VCR-R CEM cells [3]): no such an effect | prevention of efflux of calcein-AM (P-gp inhibition) (P-gp): strongly reduces it

COc1cc2c3cc1Oc1c(OC)c(OC)cc4c1[C@@H](Cc1ccc(O)c(c1)Oc1ccc(cc1)C[C@@H]3N(C)CC2)N(C)CC4 [berbamine, reference compound]
cell death of HepG2 cells: influence of cellular CYP3A4 overexpression (HepG2 cells [1]): not significantly increased

COc1cc2c(cc1OC)[C@@H](Cc1ccc(Oc3cc(C[C@@H]4c5cc(OC)c(OC)cc5CCN4C)ccc3O)cc1)N(C)CC2 [dauricine, reference compound]
cell death of HepG2 cells: influence of cellular CYP3A4 overexpression (HepG2 cells [1]): not significantly increased

COc1ccc2cc1Oc1ccc(cc1)C[C@H]1c3cc(c(OC)cc3CCN1C)Oc1c(OC)c(OC)cc3c1[C@H](C2)N(C)CC3 [tetrandrine, reference compound]
mitochondrial membrane potential ΔΨm (JC-1 shift towards green fluorescence) (VCR-R CEM cells [3]): no such an effect | percentage of dead PBMCs [9]: highest percentage of dead PBMCs
